Compound activity deposited in PubChem by several laboratories.
In the library only some 0.55% were active in any assay of this set; here they are far more common.
Rad51 HR inh: human RAD51 strand exchange inhibitors, primary screen, biochemical, fluorescence. actives 0.085% (n = 200,000). inhibition, % at 10 µM. DNA repair protein RAD51 homolog 1 (Homo sapiens), Q06609. hRad51 DNA strand exchange, fluorescence dequenching;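 active = inhibition above 40% at the single screening dose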
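System: human Rad51 nucleoprotein filaments preassembled on unlabelled ssDNA. Reagent: labelled 47-mer dsDNA for strand exchange. Schedule: 30-min compound preincubation and 15-min exchange, both room temperature. Measured by: FRET fluorescence dequenching, excitation 485 nm, emission 520 nm. Read-out: Fluorescence-based percent inhibition, control- and blank-normalised. Benchmarks: plate controls and plate blanks.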
ABCG2 inh: ABCG2 efflux pump inhibitors, primary screen, multiplex with ABCB1, IgMXP3 cells, flow cytometry. Broad substrate specificity ATP-binding cassette transporter ABCG2 (Homo sapiens), Q9UNQ0. JC-1 efflux. inhibition, % at 6.6 µM. actives 0.1% (n = 190,000);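 active = inhibition above 80%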
Target sequence (Q9UNQ0 whole entry, looked up): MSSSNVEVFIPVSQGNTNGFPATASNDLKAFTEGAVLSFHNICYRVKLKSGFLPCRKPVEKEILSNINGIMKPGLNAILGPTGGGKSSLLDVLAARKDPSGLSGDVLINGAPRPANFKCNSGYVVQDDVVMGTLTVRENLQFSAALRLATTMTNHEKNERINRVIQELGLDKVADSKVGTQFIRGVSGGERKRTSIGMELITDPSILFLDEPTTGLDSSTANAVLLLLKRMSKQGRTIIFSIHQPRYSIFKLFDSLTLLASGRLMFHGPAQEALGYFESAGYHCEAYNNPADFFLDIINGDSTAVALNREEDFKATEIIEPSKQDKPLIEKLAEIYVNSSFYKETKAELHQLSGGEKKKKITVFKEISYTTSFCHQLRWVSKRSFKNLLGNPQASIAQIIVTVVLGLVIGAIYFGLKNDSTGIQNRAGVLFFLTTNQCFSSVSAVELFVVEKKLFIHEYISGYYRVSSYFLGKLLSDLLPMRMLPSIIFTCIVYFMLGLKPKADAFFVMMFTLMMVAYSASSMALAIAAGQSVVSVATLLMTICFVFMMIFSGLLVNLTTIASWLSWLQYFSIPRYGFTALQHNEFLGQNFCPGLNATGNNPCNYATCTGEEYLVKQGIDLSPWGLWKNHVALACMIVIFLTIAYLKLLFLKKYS
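Test system: ABCG2 IgMXP3 and barcoded ABCB1 CCRF-Adr cell mix; Schedule: cells with compound and JC-1, 10 min at 25 °C, rotating, no wash; Technique: flow cytometry of retained JC-1 fluorescence; Measure: % inhibition of efflux relative to nicardipine and DMSO; Controls: nicardipine high and DMSO low controls.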
HSV augment: enhancers of HSV replication in host cells, fold increase, host cell viability; HSV replication augmentation in cells; maximum fold increase; actives 0.005% (n = 220,000); AID 1956, 2009; in the data active = maximum fold increase above about 1.5; inconclusive = no clear call, values can overlap the other calls; tested in PC3 cells
ABCB1 block: ABCB1 efflux pump inhibitors, primary screen, cell-based, multiplex, flow cytometry, ABCG2 counter-screen; AID 1326, 2008; CCRF-Adr cells, JC-1 efflux; ATP-dependent translocase ABCB1 (Homo sapiens), P08183; actives 0.067% (n = 190,000); inhibition, % at 6.6 µM; in the data active = inhibition above about 40%;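 also: higher value means more JC-1 retained so stronger ABCB1 efflux block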
ABCB6 inh MLPCN: ABCB6 transporter inhibitors, primary screen, K562-ABCB6 cells, flow cytometry, MLPCN library | actives 0.19% (n = 360,000) | K562-ABCB6 porphyrin accumulation, 1 h; stronger effect = lower value | fluorescence ratio to DMSO, % at 10 µM | ATP-binding cassette sub-family B member 6 (Homo sapiens), Q9NP58 | AID 602162, 2011;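 active = fluorescence ratio to DMSO below 75%, the collection mean minus 3 SD; inconclusive = too few cells collected in the well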;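 also: signal is porphyrin accumulated inside mitochondria; lower ratio means ABCB6 inhibition with less porphyrin fluorescence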
p97 inhibitor: inhibitors of human p97 ATPase, primary screen, biochemical. recombinant p97 ATPase, Kinase-Glo ATP luminescence, 3 h. inhibition, % at 8 µM. actives 0.42% (n = 220,000). AID 1481, 2009; in the data active = inhibition above about 15%
ABCB1 confirm: ABCB1 efflux pump inhibitors, confirmation, cell-based, single point, ABCG2 counter-screen; AID 1451, 2008; actives 7% (n = 270); shares compounds with ABCG2 inh; inhibition, % at 6.6 µM; CCRF-Adr cells, JC-1 efflux, flow cytometry;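 active = inhibition of pump activity above 50%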
ABCG2 confirm: ABCG2 efflux pump inhibitors, confirmation, single point, IgMXP3 cells, ABCB1 counter-screen paired; shares compounds with ABCG2 inh; JC-1 efflux, flow cytometry; inhibition, % at 6.6 µM; actives 6% (n = 270);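 active = inhibition above 50%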
IgMXP3 fluor: compound autofluorescence in ABCG2-expressing IgMXP3 cells, confirmation, artefact control for ABC transporter inhibitor project, cell-based, 488/530 nm, flow cytometry | shares compounds with ABCG2 inh | compound autofluorescence 488/530 nm; stronger effect = higher value | fluorescence at 6.6 µM | actives 30% (n = 270) | AID 1480, 2009;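 active = fluorescence in ABCG2-expressing cells above the plate's control-well mean plus 3 SD, cut at about 15 in these data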
CCRF autofluor: compound autofluorescence in ABCB1-expressing CCRF-Adr cells, confirmation, artefact control for ABC transporter inhibitor project, cell-based, 488/530 nm, flow cytometry; shares compounds with ABCG2 inh; compound autofluorescence 488/530 nm; stronger effect = higher value; fluorescence at 6.6 µM; actives 30% (n = 270);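 active = fluorescence beyond the plate control mean plus 3 SD, with a fluorescence-to-maximum score over 2, cut at about 25 in these data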
Numbers stand for hits; - = inactive; ? = inconclusive; . = no result given; + = active, no number.

SMILES	Rad51 HR inh	ABCG2 inh	HSV augment	ABCB1 block	ABCB6 inh MLPCN	p97 inhibitor	ABCB1 confirm	ABCG2 confirm	IgMXP3 fluor	CCRF autofluor
O=C(Cn1c(-c2ccccc2)noc1=O)Nc1ccc(S(=O)(=O)N2CCOCC2)cc1	.	-	-	-	-	-	.	.	.	.
COc1ccc(/C=N/Nc2cc(=O)n(C)c(=O)n2C)cc1OC	-	88.2	-	-	-	-	-	-	23.3	-
CCCNC(=O)Cn1c(=O)/c(=C\c2ccc(-c3ccc([N+](=O)[O-])cc3)o2)s/c1=C\C(=O)C(C)(C)C	-	158.7	?	129.4	-	-	-	-	524	441
N#C/C(=C/c1ccc(N2CCCCC2)o1)C(=O)Nc1ccc(Cl)cc1	-	82.3	?	44.6	-	-	-	-	171	118
O=C(Cc1ccccc1)Nc1cc(Cl)ccc1Sc1ccccc1	-	89.0	-	-	-	-	-	-	-	-
CCOc1nc(NCCO)nc(Nc2ccc([N+](=O)[O-])cc2)n1	-	-	-	-	-	-	-	-	-	-
COc1cc(/C=C2/CCc3ccccc3C2=O)cc(OC)c1OC	-	87.4	-	-	-	-	-	-	-	-
COc1cccc(C2C(C(=O)Nc3nc4ccccc4s3)=C(C)NC3=C2C(=O)CC(C)(C)C3)c1OC (centres undefined)	-	-	-	44.6	-	-	59.0	-	28.6	-
CC(C)CCn1c(O)c(N=Nc2ccccn2)c2ccccc21	-	86.7	-	-	-	-	-	-	-	-
O=C(NCc1cccc(C(F)(F)F)c1)c1ccc2sc([C@H]3C[C@H](O)[C@@H](CO)O3)nc2c1	.	.	.	.	-	.	.	.	.	.
CCc1ccccc1N(CC)C(=O)c1cn(C)c(=O)c2cc(OC)c(OC)cc12	-	-	-	-	-	-	.	.	.	.
CCCCCCCCNC(=O)c1cccnc1SCC(=O)Nc1ccccc1OC	-	92.5	-	-	-	-	-	-	-	-
COc1ccc(CN(CC(=O)NCC2CCCO2)C(=O)CCC(=O)Nc2cc(C)on2)cc1 (centres undefined)	-	-	-	-	-	-	.	.	.	.
C[C@@H]1CN([C@@H](C)CO)C(=O)CCCn2nncc2CO[C@@H]1CN(C)S(=O)(=O)c1cccc(F)c1	.	.	.	.	-	.	.	.	.	.
COc1ccc(Cn2cc(CN3CC(N4CCCC4)CS3(=O)=O)nn2)cc1 (centres undefined)	.	.	.	.	-	.	.	.	.	.
COc1ccc(OCC(=O)Nc2ccccc2C(=O)N2CCOCC2)cc1	-	-	-	59.6	-	-	-	-	-	-
O=[N+]([O-])c1ccc(N2CCN(c3ccccc3F)CC2)c(S(=O)(=O)N2CCOCC2)c1	-	.	-	.	-	-	-	-	-	-
CC12COC3(C(=O)Nc4ccc([N+](=O)[O-])cc4)CC1CCC32C (centres undefined)	-	112.3	-	-	-	-	-	-	-	-
N#C/C(=C\c1ccc(N2CCOCC2)o1)C(=O)Nc1ccc(O)cc1	-	-	?	-	-	-	.	.	.	.
COc1ccc(-c2ccc(N3C(c4ccsc4)=Cc4ccc(F)cc4C3c3c[nH]c4ccccc34)cc2)cc1 (centres undefined)	.	.	.	.	-	.	.	.	.	.
O=C(Oc1ccc2ccccc2c1)c1cncc(Br)c1	-	-	-	-	-	-	.	.	.	.
COC(=O)c1cc(NC(=O)c2cccc(Cl)c2)c(=O)oc1/C=C/Nc1cc(C)cc(C)c1	-	135.1	?	137.8	.	-	-	-	503	612
CC(=O)N1CCN(C(c2ccccc2)c2nnnn2C(C)(C)C)CC1 (centres undefined)	.	.	.	.	-	.	.	.	.	.
N#C/C(=C/c1ccc(N2CCCCC2)o1)C(=O)Nc1ccc2ccccc2c1	-	+	.	134.0	-	-	-	-	397	624
Cc1ccccc1-n1c(SCC(=O)Nc2ccccc2)nc2nc3c(cc2c1=O)CCCC3	-	-	-	45.6	-	-	-	-	-	91.2
SMILES	Rad51 HR inh	ABCG2 inh	HSV augment	ABCB1 block	ABCB6 inh MLPCN	p97 inhibitor	ABCB1 confirm	ABCG2 confirm	IgMXP3 fluor	CCRF autofluor
Cn1nc(C(F)(F)F)c(-c2cccc(C(F)(F)F)c2)c1NC(=O)c1ccco1	.	.	-	.	-	-	.	.	.	.
CCOC(=O)c1c(C)nc(SC)c(C#N)c1-c1ccccc1	-	84.9	-	-	-	-	-	-	-	-
COc1ccc(S(=O)(=O)N2CCCCCC2)cc1C(=O)N(C)Cc1ccc(Cl)cc1Cl	.	.	.	.	-	.	.	.	.	.
CC1(C(=O)NS(=O)(=O)c2cccc(C#N)c2)CCN1C(=O)Cc1ccc(-c2ccccc2)cc1 (centres undefined)	.	.	.	.	-	.	.	.	.	.
c1ccc(OCc2nc(-c3ccncc3)no2)cc1	-	111.3	-	-	-	-	-	-	-	-
O=S1(=O)N=C(N2CCCC2)c2ccccc21	.	.	.	.	-	.	.	.	.	.
COc1ccc(OC)c(NC(=O)CSc2ncccc2C(=O)O)c1	-	-	-	-	-	-	.	.	.	.
C[C@@H]1CN([C@H](C)CO)C(=O)CCCn2cc(nn2)CO[C@H]1CN(C)S(=O)(=O)c1cccc(F)c1	.	.	.	.	-	.	.	.	.	.
CCCCNC(=O)C1(C)CCCCN1CC(=O)c1ccc(OC)cc1 (centres undefined)	.	.	.	.	-	.	.	.	.	.
CCN1/C(=C/C=C/c2oc3ccc4ccccc4c3[n+]2CC)Oc2ccc3ccccc3c21	-	184.1	.	-	.	-	69.3	-	546	228
O=C(COc1ccc(Br)cc1)Nc1ccccc1C(=O)N1CCOCC1	.	.	.	.	-	.	.	.	.	.
COc1ccc(S(=O)(=O)c2cnc3ccc(OC)cc3c2N2CCC3(CC2)OCCO3)cc1	-	92.3	-	-	-	-	-	-	-	-
CC1(C(=O)Nc2ccc3c(c2)OCCO3)CCN1C(=O)c1cccc(F)c1 (centres undefined)	.	.	.	.	-	.	.	.	.	.
